Assay [1] deals with KG-1. Nature of the assay: Induction of apoptosis in retinoid-resistant KG1 cells at 5 uM after 48 hrs. It counts as functional, Homo sapiens. An outline of the steps:
(§1)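 Apoptotic cells scored by acridine orange staining. KG-1, HL-60R or MDA-MB-231 cells seeded in medium with 5% FBS, incubated overnight, then exposed to compound in Me2SO (0.1% final) for the stated time.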

Assay [2] concerns MDA-MB-231. Nature of the assay: Growth inhibition of retinoid-resistant MDA-MB-231 cells after 72 hrs. The format is functional, cell-based. Conditions: Homo sapiens, MDA-MB-231, 72 h. In outline: (§2)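 Cells seeded at 2 × 10^3 per well for H292 and DU-145 (RPMI-1640, 10% FBS) or 4 × 10^3 for MDA-MB-231 (DMEM, 10% FBS), 37 °C, 6% CO2. After 24 h attachment, treated 72 h with compound in Me2SO (0.1% final); media and compound renewed at 48 h. Viable cells by MTS reduction; triplicates per concentration.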

The subject of assay [3] is KG-1. Nature of the assay: Inhibition of cell proliferation in retinoid-resistant KG1 cells after 48 hrs. Conditions: Homo sapiens, KG-1, 48 h. The format is functional, cell-based. An outline of the steps: (§3)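 KG-1 cells grown in RPMI-1640 with 5% heat-inactivated FBS and gentamycin, seeded in 3 mL medium plus 5% FBS, incubated overnight. Compound then added in Me2SO (0.1% final), cells incubated for the stated time, harvested and counted by hemocytometer.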

Assay [4] deals with T1, Tyrosine-protein phosphatase non-receptor type 11 (Homo sapiens, UniProt Q06124).
T1 sequence (Q06124 whole entry): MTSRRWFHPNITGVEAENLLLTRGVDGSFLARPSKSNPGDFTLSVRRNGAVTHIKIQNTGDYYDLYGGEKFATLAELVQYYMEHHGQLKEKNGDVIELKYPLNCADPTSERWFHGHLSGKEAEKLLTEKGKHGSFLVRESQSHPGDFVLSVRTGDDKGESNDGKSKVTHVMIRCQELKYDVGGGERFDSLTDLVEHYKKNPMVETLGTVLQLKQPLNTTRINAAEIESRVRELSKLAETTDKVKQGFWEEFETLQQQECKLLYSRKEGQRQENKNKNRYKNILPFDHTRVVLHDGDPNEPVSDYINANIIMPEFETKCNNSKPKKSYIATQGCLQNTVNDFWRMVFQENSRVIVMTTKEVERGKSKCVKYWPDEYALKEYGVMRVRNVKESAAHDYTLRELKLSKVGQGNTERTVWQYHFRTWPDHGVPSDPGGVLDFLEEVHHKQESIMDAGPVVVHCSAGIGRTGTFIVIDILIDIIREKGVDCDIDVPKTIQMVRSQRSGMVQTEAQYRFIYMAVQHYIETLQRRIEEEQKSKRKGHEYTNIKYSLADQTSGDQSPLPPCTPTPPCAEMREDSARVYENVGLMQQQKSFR
Nature of the assay: Inhibition of SHP2 PTP by fluorescence spectroscopy.

A short description of assay [5]: Growth inhibition of primary HMVE cells at 1 uM after 72 hrs. The format is functional. Particulars: Homo sapiens. In outline:
(§4)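 Primary HMVE cells, 1 × 10^4 per well in EGM-MV medium, incubated 1 h at 37 °C. Compound in Me2SO added, or Me2SO alone (0.5% final). After 72 h at 37 °C, cells detached with trypsin/EDTA and counted by hemocytometer; three replicates.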

The subject of assay [6] is DU-145. The assay is described as follows: Growth inhibition of retinoid-resistant DU145 cells after 72 hrs. The format is functional, cell-based. Particulars: Homo sapiens, DU-145, 72 h. In outline: as §2
Assay [7] concerns MDA-MB-231. Nature of the assay: Growth inhibition of retinoid-resistant MDA-MB-231 cells at 1 uM relative to control. It counts as functional. Conditions: Homo sapiens. An outline of the steps: as §2
The target of assay [8] is Receptor-type tyrosine-protein phosphatase C, CD45 (Homo sapiens) (UniProt P08575). Nature of the assay: Inhibition of CD45 PTP at 10 uM relative to control by fluorescence spectrometry.
Assay [9] addresses T2, Nuclear receptor subfamily 0 group B member 2 (Homo sapiens) (UniProt Q15466).
T2 sequence (whole entry): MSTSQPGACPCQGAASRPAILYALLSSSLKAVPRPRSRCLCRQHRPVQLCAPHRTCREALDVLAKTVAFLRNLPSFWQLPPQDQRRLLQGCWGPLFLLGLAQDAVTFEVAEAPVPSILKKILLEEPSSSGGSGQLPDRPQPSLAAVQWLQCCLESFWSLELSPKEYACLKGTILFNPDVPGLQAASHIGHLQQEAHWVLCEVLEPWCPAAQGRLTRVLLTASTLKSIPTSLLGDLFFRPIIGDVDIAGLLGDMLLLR
Nature of the assay: Displacement of [5,5'-3H2]AHPN from recombinant human GST-SHP partner nuclear orphan receptor at 50 uM. In outline: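 GST–human SHP fusion (150–500 ng) on glutathione-Sepharose beads preincubated on ice 45 min with unlabeled compound (50 µM final) in 0.4 mL binding buffer. [5,5′-3H2]AHPN (5 nM final) then added for 2 h at 4 °C. Beads washed, counted by scintillation directly or after elution with 50 mM NaHCO3/1% SDS.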

Assay [10] has as its system KG-1. The assay is described as follows: Growth inhibition of retinoid-resistant KG1 cells at 5 uM after 48 hrs. Conditions: Homo sapiens, KG-1, 48 h. It counts as functional. In outline:
as §3

Assay [11] in a line: Growth inhibition of retinoid-resistant H292 cells after 72 hrs. Conditions: Homo sapiens, NCI-H292, 72 h. The format is functional, cell-based. In outline: as §2
The subject of assay [12] is KG-1. The assay is described as follows: Inhibition of cell proliferation in retinoid-resistant KG1 cells at 1 uM after 48 hrs relative to control. It counts as functional. Conditions: Homo sapiens, KG-1, 48 h. In outline: as §3
Assay [13] has as its system KG-1. Nature of the assay: Induction of apoptosis in retinoid-resistant KG1 cells at 1 uM after 48 hrs. The format is functional, Homo sapiens. In outline: as §1
A short description of assay [14]: Growth inhibition of retinoid-resistant H292 cells at 1 uM relative to control. It counts as functional. Particulars: Homo sapiens, NCI-H292. An outline of the steps: as §2
Assay [15] deals with DU-145. The assay is described as follows: Growth inhibition of retinoid-resistant DU145 cells at 1 uM relative to control. Particulars: Homo sapiens. It counts as functional. An outline of the steps: as §2
A short description of assay [16]: Growth inhibition of primary HMVE cells after 72 hrs. It counts as functional, cell-based. Particulars: Homo sapiens. An outline of the steps: as §4
A short description of assay [17]: Antiproliferative activity against HMVE cells. The format is functional, cell-based. Conditions: Homo sapiens.
Assay [18] is described as follows: Inhibition of HMVE cell proliferation at 0.5 uM relative to control. It counts as functional. Conditions: Homo sapiens.
Assay [19] concerns HMVE. Nature of the assay: Inhibition of HMVE cell migration through Matrigel after 5 hrs. It counts as functional, cell-based. Conditions: Homo sapiens. An outline of the steps: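 Transwell inserts (8 µm pores) with undersides coated with Matrigel (30 µg/mL), blocked with 1% BSA. HMVE cells from 80% confluent cultures, released enzyme-free, were placed in inserts with compound (0.05–500 nM) or Me2SO (0.01% final). After 5 h at 37 °C, cells on underside fixed, stained with Diff-Quick and counted in three high-power fields per well; mean ± SD of three replicates.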

For assay [20], the system named is MDA-MB-231. The assay is described as follows: Induction of apoptosis in MDA-MB-231 cells at 1 uM after 96 hrs. The format is functional, Homo sapiens. An outline of the steps: as §1
Assay [21] concerns HMVE. The assay is described as follows: Inhibition of HMVE cell tubule formation in Matrigel after 18 hrs. It counts as functional, cell-based. Particulars: Homo sapiens. In outline:
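Trypsinized HMVE cells (5 × 10^4 per well in EGM-MV) plated on gelled Matrigel, held 1 h at 37 °C, then exposed 18 h at 37 °C to 0.25 or 1.0 µM compound or Me2SO (0.05% final). Total tube length measured from phase-contrast images, four random fields per well, three replicates.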

Assay [22] in a line: Induction of apoptosis in HMVE cells at 0.5 uM after 20 hrs relative to adriamycin. The format is functional, Homo sapiens. An outline of the steps:
(§5)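 HMVE cells (6 × 10^4 per well) seeded in EGM-MV, incubated 6 h at 37 °C. Then treated 20 h with compound (10–500 nM), 1.0 µM doxorubicin or Me2SO (0.5% final). Cytoplasmic histone-associated DNA fragments in lysate supernatant measured by Cell Death Detection ELISA; triplicates.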

For assay [23], the system named is HMVE. The assay is described as follows: Induction of apoptosis in HMVE cells assessed as increase in oligonucleosome levels after 20 hrs by ELISA. The format is functional, cell-based. Conditions: Homo sapiens. In outline: as §5
A general note: An ELISA detects its analyte on a solid surface through an enzyme-linked reagent.

For assay [24], the system named is MDA-MB-231. Nature of the assay: Induction of apoptosis in retinoid-resistant MDA-MB-231 cells at 1 uM after 96 hrs. It counts as functional, Homo sapiens. An outline of the steps:
as §1

The next assay relates to Mus musculus. Nature of the assay: Inhibition of TPA-induced ornithine decarboxylase in mouse dorsal epidermis applied topically after 1 hr. It counts as functional.
Assay [25] can be described thus: Induction of apoptosis in tran-RA-resistant HL60R cells at 1 uM after 24 hrs. It counts as functional, Homo sapiens.
Assay [26] has as its system MDA-MB-231. The assay is described as follows: Induction of apoptosis in retinoid-resistant MDA-MB-231 cells at 2 uM after 96 hrs. It counts as functional, Homo sapiens.

Activity calls are given as the source filed them. The rule behind the calls is not given here.

Sequence of Receptor-type tyrosine-protein phosphatase C, CD45 (Homo sapiens) (P08575 whole entry, looked up): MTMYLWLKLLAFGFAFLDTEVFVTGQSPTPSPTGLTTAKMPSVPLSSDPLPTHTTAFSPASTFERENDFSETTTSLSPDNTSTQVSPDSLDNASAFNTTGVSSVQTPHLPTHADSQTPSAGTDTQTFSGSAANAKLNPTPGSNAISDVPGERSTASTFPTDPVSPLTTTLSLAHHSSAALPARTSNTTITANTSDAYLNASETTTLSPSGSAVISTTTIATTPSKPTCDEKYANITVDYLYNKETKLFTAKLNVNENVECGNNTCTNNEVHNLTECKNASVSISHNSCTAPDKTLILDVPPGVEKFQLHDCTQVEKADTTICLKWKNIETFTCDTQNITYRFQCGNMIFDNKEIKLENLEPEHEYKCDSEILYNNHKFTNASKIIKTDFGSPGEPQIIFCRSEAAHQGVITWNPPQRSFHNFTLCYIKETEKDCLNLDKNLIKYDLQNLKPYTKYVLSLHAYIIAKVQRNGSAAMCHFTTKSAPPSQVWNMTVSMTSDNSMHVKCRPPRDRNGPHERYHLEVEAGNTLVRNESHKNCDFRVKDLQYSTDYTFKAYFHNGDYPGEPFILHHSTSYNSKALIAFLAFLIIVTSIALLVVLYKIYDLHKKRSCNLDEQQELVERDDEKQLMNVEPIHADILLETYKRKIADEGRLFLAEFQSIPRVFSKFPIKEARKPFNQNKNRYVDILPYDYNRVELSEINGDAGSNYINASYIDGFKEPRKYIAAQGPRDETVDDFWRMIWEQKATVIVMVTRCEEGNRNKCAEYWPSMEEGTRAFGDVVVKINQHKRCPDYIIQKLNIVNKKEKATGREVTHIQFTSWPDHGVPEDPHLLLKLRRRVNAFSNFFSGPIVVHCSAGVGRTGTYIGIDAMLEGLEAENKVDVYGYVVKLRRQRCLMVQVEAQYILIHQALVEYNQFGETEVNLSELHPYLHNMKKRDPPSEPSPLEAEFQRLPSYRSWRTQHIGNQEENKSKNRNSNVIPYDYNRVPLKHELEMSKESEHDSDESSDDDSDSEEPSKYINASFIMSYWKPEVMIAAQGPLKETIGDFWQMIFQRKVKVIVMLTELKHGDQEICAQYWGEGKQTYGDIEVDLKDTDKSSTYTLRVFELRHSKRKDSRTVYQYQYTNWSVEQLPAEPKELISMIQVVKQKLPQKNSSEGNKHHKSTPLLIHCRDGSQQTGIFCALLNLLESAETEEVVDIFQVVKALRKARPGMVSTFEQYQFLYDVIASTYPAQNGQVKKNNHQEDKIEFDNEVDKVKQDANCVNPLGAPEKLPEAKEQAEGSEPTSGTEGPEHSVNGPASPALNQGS

For `O=C1NC(=O)/C(=C/c2ccc(-c3ccc(O)c(C45CC6CC(CC(C6)C4)C5)c3)c(Cl)c2)S1`, the Activity in the assay with KG-1 [1] was found to be 10%; in assay [9], 37%; with KG-1 [13], 8%. Also, the IC50 is 18000 nM in the assay on MDA-MB-231 [2]; 14000 nM in the assay with KG-1 [3]; 2200 nM in assay [4]; 3700 nM with DU-145 [6]; 3600 nM in assay [11]. In addition, the inhibition at 1 µM in assay [5] came out at 30%; with MDA-MB-231 [7] it was 0%; with KG-1 [12] it was 28%; in assay [14], 17%; in the assay with DU-145 [15] it was 17%. Moreover, in assay [8], the inhibition is 53%. Further, in the assay with KG-1 [10], the inhibition at 5 µM worked out at 41%.

For the molecule `O=C(O)/C=C/c1ccc(-c2ccc(O)c(C34CC5CC(CC(C5)C3)C4)c2)c(Cl)c1`, the IC50 in assay [16] amounted to 300 nM; in [17], 300 nM; in the assay with MDA-MB-231 [2], 1800 nM; in the assay with KG-1 [3], 300 nM; with DU-145 [6], 500 nM; in assay [11], 400 nM. Moreover, at 0.5 µM the inhibition in [18] was 60%. The Activity in the assay with KG-1 [1] was 55%; in the assay on MDA-MB-231 [20], 43%; in assay [9], 87%; in assay [22], 64%; in the assay with KG-1 [13], 30%; with HMVE [23], “Dose-dependent effect”. Also, the result with HMVE [19] and with HMVE [21] was inactive. Moreover, the inhibition at 1 µM in the assay with MDA-MB-231 [7] came to 32%; in the assay on KG-1 [12], 44%; in [14], 79%; in the assay with DU-145 [15] it was 76%. The inhibition at 5 µM in the assay with KG-1 [10] is 67%.

In turn, `O=C(O)c1ccc2cc(-c3ccc(O)c(C45CC6CC(CC(C6)C4)C5)c3)ccc2c1` [O-DEMETHYLATED ADAPALENE] came in with an IC50 in [17] of 300 nM. Also, the figures for the Activity (in assay [9]; in the assay with MDA-MB-231 [24]; in [25]) were 53%, 46% and 98%, respectively. This molecule also displayed an ID50 with Mus musculus of 66 nmol.

The molecule `O=C(O)c1cccc2c(-c3ccc(O)c(C45CC6CC(CC(C6)C4)C5)c3)cccc12` gave an Activity in the assay with MDA-MB-231 [26] of 4%.

As usually defined, the IC50 is the concentration that gives 50% inhibition. Higher therefore signals lower potency. The term inhibition denotes how much of the control response was suppressed. A lower inhibition goes with a weak effect.

Source of the values: ChEMBL document CHEMBL1143670, “An adamantyl-substituted retinoid-derived molecule that inhibits cancer cell growth and angiogenesis by inducing apoptosis and binds to small heterodimer partner nuclear receptor: effects of modifying its carboxylate group on apoptosis, proliferation, and protein-tyrosine phosphatase activity” (J Med Chem, 2007).
